Experimental data reported in ChEMBL document CHEMBL2331364, “A synthetic dolastatin 10 analogue suppresses microtubule dynamics, inhibits cell proliferation, and induces apoptotic cell death” (J Med Chem, 2013).
Calls of active or inactive are those of the source. The calls are words filed in the database; no cut-off is given here.

Experiments:
HeLa [1] = assay: Induction of apoptosis in human HeLa cells assessed as apoptotic cells at 35 nM after 24 hrs by annexin V-FITC/propidium iodide staining-based FACS analysis; assay type: functional
Procedure, shortened: (§1)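 HeLa cells were exposed to 35 nM for 10 or 24 h, stained with annexin V and propidium iodide using a kit, and apoptotic cells were quantified by FACS. Nocodazole (700 nM) served as comparator.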

HeLa [2] = assay: Induction of apoptosis in human HeLa cells assessed as apoptotic cells at 35 nM after 10 hrs by annexin V-FITC/propidium iodide staining-based FACS analysis; assay type: functional; procedure, shortened: as §1
HeLa [3] = assay: Induction of apoptosis in human HeLa cells assessed as mid apoptotic cells at 7 to 15 nM after 24 hrs by annexin V/propidium iodide staining-based FACS flow cytometry; assay type: functional, cell-based
Procedure, shortened: (§2)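 HeLa cells were grown with vehicle (0.1% DMSO) or 7, 15 and 30 nM for 24 h and stained with an annexin V/propidium iodide kit. Stage was scored as annexin V-positive with weak PI (early/mid) or positive for both (late).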

HeLa [4] = assay: Induction of apoptosis in human HeLa cells assessed as early apoptotic cells at 7 to 15 nM after 24 hrs by annexin V/propidium iodide staining-based FACS flow cytometry; assay type: functional, cell-based; procedure, shortened: as §2
MCF7 [5] = assay: Inhibition of microtubule (unknown origin) dynamics in GFP-tubulin transfected human MCF7 cells assessed as microtubule catastrophe events at 15 nM by confocal laser scanning microscopy (reference value: 4 +/- 1.2 events/min); assay type: cell-based
Procedure, shortened: (§3)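 EGFP-tubulin-transfected MCF-7 cells grown in EMEM with 10% FBS at 37 °C in 5% CO2, exposed to 15 nM compound (DMSO vehicle) or vehicle. Individual microtubules were followed by time-lapse confocal laser scanning microscopy and life-history traces were recorded. Kinetic parameters were derived from these traces, 20 microtubules per condition. Significance was tested by one-way ANOVA.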

MCF7 [6] = assay: Inhibition of microtubule (unknown origin) dynamics in GFP-tubulin transfected human MCF7 cells assessed as microtubule rescue events at 15 nM by confocal laser scanning microscopy (reference value: 10 +/- 2 events/min); assay type: cell-based; procedure, shortened: as §3
MCF7 [7] = assay: Inhibition of microtubule (unknown origin) dynamics in GFP-tubulin transfected human MCF7 cells assessed as decrease in microtubule dynamicity at 15 nM by confocal laser scanning microscopy relative to control; assay type: cell-based
Procedure, shortened: (§4)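 EGFP-tubulin transfected MCF-7 cells were treated with vehicle or 15 nM, and individual microtubules were tracked by confocal laser scanning microscopy, 20 microtubules per condition. Life-history parameters were derived as previously described. Significance was tested by one-way ANOVA.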

MCF7 [8] = assay: Inhibition of microtubule (unknown origin) dynamics in GFP-tubulin transfected human MCF7 cells assessed as microtubule pause time at 15 nM by confocal laser scanning microscopy (reference value: 35 +/- 8 %); assay type: cell-based; design: scale not given: the % may be the effect or the level left; procedure, shortened: as §3
MCF7 [9] = assay: Inhibition of microtubule (unknown origin) dynamics in GFP-tubulin transfected human MCF7 cells assessed as microtubule growth time at 15 nM by confocal laser scanning microscopy (reference value: 37 +/- 6 %); assay type: cell-based; design: scale not given: the % may be the effect or the level left; procedure, shortened: as §3
MCF7 [10] = assay: Inhibition of microtubule (unknown origin) dynamics in GFP-tubulin transfected human MCF7 cells assessed as microtubule shortening time at 15 nM by confocal laser scanning microscopy (reference value: 27 +/- 8 %); assay type: cell-based; design: scale not given: the % may be the effect or the level left; procedure, shortened: as §3
MCF7 [11] = assay: Inhibition of microtubule (unknown origin) dynamics in GFP-tubulin transfected human MCF7 cells assessed as decrease in microtubule shortening length at 15 nM by confocal laser scanning microscopy relative to control; assay type: cell-based; procedure, shortened: as §4
MCF7 [12] = assay: Induction of mitotic microtubule depolymerization in human MCF7 cells at 15 nM after 48 hrs by Hoechst 33258 dye-based fluorescence microscopy; assay type: cell-based
HeLa [13] = assay: Induction of interphase microtubule depolymerization in human HeLa cells at 30 nM after 24 hrs by Hoechst 33258 dye-based fluorescence microscopy; assay type: cell-based
HeLa [14] = assay: Induction of mitotic microtubule depolymerization in human HeLa cells at 7 nM after 24 hrs by Hoechst 33258 dye-based fluorescence microscopy relative to control; assay type: cell-based
HeLa [15] = assay: Antimitotic activity in human HeLa cells assessed as increase in phosphohistone H3 (Ser10) positive cell population at 30 nM after 24 hrs by fluorescence microscopic analysis (reference value: 3 +/- 0.3 %); assay type: functional
HeLa [16] = assay: Antimitotic activity in human HeLa cells assessed as increase in phosphohistone H3 (Ser10) positive cell population at 7 nM after 24 hrs by fluorescence microscopic analysis (reference value: 3 +/- 0.3 %); assay type: functional
HeLa [17] = assay: Antimitotic activity in human HeLa cells assessed as increase in phosphohistone H3 (Ser10) positive cell population after 24 hrs by fluorescence microscopic analysis; assay type: functional, cell-based
HeLa [18] = assay: Inhibition of mitosis in human HeLa cells assessed as mitotic index ratio at 30 nM after 48 hrs by Hoechst 33258 DNA staining assay (reference value: 3); assay type: functional
Procedure, shortened: (§5)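 HeLa cells were treated with vehicle or 7, 15 or 30 nM compound for 24 or 48 h. DNA was stained with Hoechst 33258, and mitotic cells were counted by fluorescence microscopy to give the mitotic index, compared against vehicle-treated cells.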

HeLa [19] = assay: Inhibition of mitosis in human HeLa cells assessed as mitotic index ratio at 7 nM after 48 hrs by Hoechst 33258 DNA staining assay (reference value: 3); assay type: functional; procedure, shortened: as §5
HeLa [20] = assay: Cell cycle arrest in human HeLa cells assessed as accumulation at G2/M phase at 30 nM after 24 hrs by propidium iodide staining-based flow cytometry (reference value: 4%); assay type: functional
MDA-MB-231 = assay: Cytotoxicity against human MDA-MB-231 cells after 24 to 48 hrs by trypan blue assay; assay type: functional, cell-based
Procedure, shortened: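 Cells were seeded at 1 × 10^5 cells/mL, grown 24 h at 37 °C in 5% CO2, then given vehicle (0.1% DMSO) or 1–80 nM for a further 24 or 48 h. Attached plus floating cells were counted after trypan blue staining. Percent inhibition was plotted against concentration to give IC50. Average of three independent experiments.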

Homo sapiens = species: Homo sapiens; assay: Inhibition of microtubule (unknown origin) assembly at 5 uM after 20 mins by transmission electron microscopy
Procedure, shortened: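 Goat brain tubulin (10 μM) was preincubated with 5 or 10 μM on ice for 20 min, then polymerized with 1 mM GTP at 37 °C in glutamate assembly buffer. Polymers were fixed in 0.5% glutaraldehyde, negatively stained with 2% uranyl acetate, and imaged by transmission EM.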

[21] = (§6) Inhibition of goat brain tubulin polymerization incubated for 20 mins prior to GTP addition measured for 30 mins by 90 degree light scattering-based fluorescence spectrophotometric method; design: species or system Capra hircus
Procedure, shortened: (§7)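 Goat brain tubulin (10 μM) was preincubated with compound (5 μM; or 1, 5, 7, 10 μM) in 1 M monosodium glutamate, 3 mM MgCl2, 1 mM EGTA, 25 mM Pipes pH 6.8 on ice for 20 min. GTP (1 mM) was then added and assembly followed by 90° light scattering at 400 nm for 30 min at 37 °C. Experiment run twice.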

Capra hircus = species: Capra hircus; assay: as §6; procedure, shortened: as §7
Tubulin (Capra hircus) = assay: Inhibition of goat brain microtubule GTPase activity using GTP as substrate assessed as reduction of inorganic phosphate release at 5 uM incubated for 10 mins prior to substrate addition measured after 10 mins by ammonium molybdate malachite green assay relative to control

With `CC[C@H](C)[C@@H]([C@@H](CC(=O)NC[C@H]1O[C@H](C(=O)NCCc2ccccc2)[C@@H](OC)[C@@H]1OC)OC)N(C)C(=O)[C@@H](NC(=O)[C@@H](NC)C(C)C)C(C)C` the Activity (HeLa [1]) was 65.3%, the Activity (HeLa [2]) was 22.4% and the Activity (HeLa [3]) was “Active”. For the same molecule, the Activity (HeLa [4]) was “Active”, the Activity (MCF7 [5]) was 3 min⁻¹ and the Activity (MCF7 [6]) was 12 min⁻¹. The inhibition (MCF7 [7]) was 50%, the Activity (MCF7 [8]) was 59% and the Activity (MCF7 [9]) was 21%. The Activity (MCF7 [10]) was 19%, the inhibition (MCF7 [11]) was 44% and the Activity (MCF7 [12]) was “Active”. The Activity (HeLa [13]) was “Active”, the Activity (HeLa [14]) was “inactive” and the Activity (HeLa [15]) was 14%. The Activity (HeLa [16]) was 6.6%, the Activity (HeLa [17]) was “Dose-dependent effect” and the Ratio (HeLa [18]) was 16. The Ratio (HeLa [19]) was 7.5, the Activity (HeLa [20]) was 9% and the IC50 (MDA-MB-231) was 0.013 µM. The inhibition (Homo sapiens) was “Active”, the IC50 [21] was 6 µM and the inhibition (Capra hircus) was “Dose-dependent effect”. The inhibition (Tubulin (Capra hircus)) was 42%.
